Laboratory results from paper PMC2229441 (The Journal of General Physiology, 1998).
Like-named read-outs stand apart in the source and are kept apart here.

Key:
patch-clamped mast cells = format: cell-based, rat
Method in brief: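 Peritoneal mast cells from male Wistar rats (300–350 g), Percoll-purified, held in DMEM/F-12 with 2 mM glutamine at 37°C, 5% CO2. Test peptide is delivered through the patch pipette (IS 2 with 100 μM FURA-2 and EGTA buffering). Degranulation is tracked as membrane capacitance rise after patch rupture; delay is taken at 10% capacitance increase. [Ca2+]i is read from 340/380 nm ratios. Mean ± SEM (cells).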

PtX-treated mast cells = conditions: non–membrane-penetrating dyes; ref Wiesner et al., manuscript in preparation; cited from earlier work

In the case of Nc1nc2c(ncn2[C@@H]2O[C@H](COP(=O)(O)OP(O)(O)=S)[C@@H](O)[C@H]2O)c(=O)[nH]1 [GDPβS], the “cells in which SP-induced exocytosis was inhibited” value (patch-clamped mast cells; 1 mM GDPβS applied together with 5 μM SP through the patch pipette) is reported as “four of five”.
With Nc1nc2c(ncn2[C@@H]2O[C@H](COP(=O)(O)OP(=O)(O)OP(O)(O)=S)[C@@H](O)[C@H]2O)c(=O)[nH]1 [GTPγS] the degranulation rate (patch-clamped mast cells; 2.5–5 μM, n = 25, mean ± SEM) was 0.05 ± 0.005 pF/s, the degranulation rate (patch-clamped mast cells; 10–25 μM, n = 16, mean ± SEM) was 0.15 ± 0.03 pF/s and the “shortest time delay, extrapolated to high concentrations” value (patch-clamped mast cells; extrapolation of curves of Fig. 7) was “about 20 s”. The “cells in which degranulation occurred” value (patch-clamped mast cells; intracellular application at similar concentrations as SP, IS 1) was 41 of 45 and the “membrane capacitance increase in degranulating cells” value (patch-clamped mast cells; intracellular application, IS 1, mean ± SEM (SP n = 31)) was 2.7 ± 0.1 fold.
In the case of carboxyfluorescein, the “translocation into PtX-treated mast cells” value (PtX-treated mast cells) is given as “not translocated”.
